# In ChEMBL document CHEMBL1938298, “Synthesis and characterization of [¹²⁵I]2-iodo N-[(S)-{(S)-1-methylpiperidin-2-yl}(phenyl)methyl]3-trifluoromethyl-benzamide as novel imaging probe for glycine transporter 1” (Bioorg Med Chem, 2011):
# The source made the active and inactive calls. The calls are words filed in the database; no cut-off is given here.
# Key:
# [1] = target: T1, Sodium- and chloride-dependent glycine transporter 1 (Rattus norvegicus) (UniProt P28572); experiment: Binding affinity to GlyT1 in rat brain cerebellar white matter at 0.03 to 0.04 nM preincubated for 20 mins in binding buffer before compound addition measured after 30 mins by autoradiography relative to control; type: tissue-based; details: tested as the 125I-labelled form
# T1 sequence (whole entry): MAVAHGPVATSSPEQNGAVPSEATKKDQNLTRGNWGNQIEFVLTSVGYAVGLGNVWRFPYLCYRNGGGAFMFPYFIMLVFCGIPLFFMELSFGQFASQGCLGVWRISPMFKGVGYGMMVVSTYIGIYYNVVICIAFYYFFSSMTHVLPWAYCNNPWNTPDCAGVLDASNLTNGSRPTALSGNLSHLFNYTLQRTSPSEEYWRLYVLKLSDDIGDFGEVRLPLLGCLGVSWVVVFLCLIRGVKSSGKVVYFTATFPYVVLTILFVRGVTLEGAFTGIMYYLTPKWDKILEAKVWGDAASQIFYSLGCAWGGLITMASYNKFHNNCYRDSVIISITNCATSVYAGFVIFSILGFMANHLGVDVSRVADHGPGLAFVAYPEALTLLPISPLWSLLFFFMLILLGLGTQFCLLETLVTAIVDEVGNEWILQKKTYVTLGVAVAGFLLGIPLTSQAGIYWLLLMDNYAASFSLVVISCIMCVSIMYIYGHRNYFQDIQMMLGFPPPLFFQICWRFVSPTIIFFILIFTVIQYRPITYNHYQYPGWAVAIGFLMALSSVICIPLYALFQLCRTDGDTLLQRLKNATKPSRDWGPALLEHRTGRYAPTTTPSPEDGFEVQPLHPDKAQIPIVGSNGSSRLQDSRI
# [2] = target: T1, Sodium- and chloride-dependent glycine transporter 1 (Rattus norvegicus); experiment: Binding affinity to GlyT1 in rat brain medullary region at 0.03 to 0.04 nM preincubated for 20 mins in binding buffer before compound addition measured after 30 mins by autoradiography in presence of 0.01 mM GlyT1 inhibitor ALX5407 relative to control; type: tissue-based; details: tested as the 125I-labelled form
# How it was run: (§1)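 Rat brain sagittal sections (20 µm) preincubated 20 min at 25 °C in Tris-HCl buffer pH 7.5 (NaCl, KCl, MgCl2, CaCl2), then 30 min at 25 °C with [125I] tracer (100 kBq, 0.03–0.04 nM) plus competitor (10 µM; glycine 1 or 10 mM). Cold washes, imaging plate 3 days, ROI PSL minus background per mm². % control from ≥triplicate slices, three rats.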
# [3] = target: T1, Sodium- and chloride-dependent glycine transporter 1 (Rattus norvegicus); experiment: Binding affinity to GlyT1 in rat brain midbrain at 0.03 to 0.04 nM preincubated for 20 mins in binding buffer before compound addition measured after 30 mins by autoradiography in presence of 0.01 mM GlyT2 inhibitor ORG25543 relative to control; type: tissue-based; details: tested as the 125I-labelled form; how it was run: as §1
# Mus musculus [4] = experiment: In vivo binding affinity to GlyT1 in ddY mouse brain midbrain at 33.3 kBq, iv after 60 mins in presence of SSR504734 2 mg/kg, iv administered 15 mins prior to compound administration relative to control; type: functional, organism-based; design: dose 2 mg/kg; details: tested as the 125I-labelled form
# [5] = target: T1, Sodium- and chloride-dependent glycine transporter 1 (Rattus norvegicus); experiment: Binding affinity to GlyT1 in rat brain corpus callosum at 0.03 to 0.04 nM preincubated for 20 mins in binding buffer before compound addition measured after 30 mins by autoradiography in presence of 0.01 mM NMDA receptor glycine site antagonist L-701,324 relative to control; type: tissue-based; details: tested as the 125I-labelled form; how it was run: as §1
# [6] = target: T1, Sodium- and chloride-dependent glycine transporter 1 (Rattus norvegicus); experiment: Binding affinity to GlyT1 in rat brain hippocampus at 0.03 to 0.04 nM preincubated for 20 mins in binding buffer before compound addition measured after 30 mins by autoradiography in presence of 0.01 mM GlyT1 inhibitor HPCP relative to control; type: tissue-based; details: tested as the 125I-labelled form; how it was run: as §1
# Mus musculus [7] = experiment: In vivo binding affinity to GlyT1 in ddY mouse brain hippocampus at 33.3 kBq, iv after 60 mins in presence of N-Me-SSR504734 2 mg/kg, iv administered 15 mins prior to compound administration relative to control; type: functional, organism-based; design: dose 2 mg/kg; details: tested as the 125I-labelled form
# How it was run: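 Male ddY mice (6 W, 30–35 g) were given blocker 2 mg/kg iv in 30% DMSO/saline 15 min before [125I] tracer (ca. 33.3 kBq, 0.1 mL, tail vein). Killed 60 min after tracer injection. Brain dissected into regions including hippocampus, weighed and gamma counted, giving % dose/g and region-to-blood ratio versus control. Mean ± SD, n = 5–6; Kruskal–Wallis with Dunn's post-test.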
# Mus musculus [8] = experiment: In vivo binding affinity to GlyT1 in ddY mouse brain hippocampus at 33.3 kBq, iv after 60 mins in presence of nonradioactive compound 2 mg/kg, iv administered 15 mins prior to compound administration relative to control; type: functional, organism-based; design: dose 2 mg/kg; details: tested as the 125I-labelled form
# How it was run: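 Male ddY mice (6 W, 30–35 g) were given [125I]5 (ca. 33.3 kBq, 0.1 mL) iv via tail vein. Blocker (2 mg/kg in 30% DMSO/saline) was given iv 15 min before the tracer. Mice were killed 30 or 60 min after injection and the brain regions were dissected and weighed. Gamma counting gave % dose/g, compared with control; n = 5–6.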
# Intestine = experiment: Drug uptake in ddY mouse intestine at 11.1 kBq, iv after 15 min by gamma counting; type: ADME, organism-based; details: in vivo
# How it was run: (§2)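 Male ddY mice (6 weeks, 30–35 g) received about 11.1 kBq [125I]tracer in 0.1 mL i.v. via tail vein. Killed at set times, organs dissected and weighed, radioactivity gamma counted. Reported as % injected dose/g tissue, mean ± SD, n = 5–6.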
# Stomach = experiment: Drug uptake in ddY mouse stomach at 11.1 kBq, iv after 0.5 min by gamma counting; type: ADME, organism-based; details: in vivo
# How it was run: (§3)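 Male ddY mice (6 weeks, 30–35 g) were given about 11.1 kBq of [125I]tracer in 0.1 mL i.v. via the tail vein. At each time point the animals were killed and organs dissected, weighed and gamma-counted. Uptake is expressed as % injected dose per gram of tissue, mean ± SD, n = 5–6.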
# Pancreas = experiment: Drug uptake in ddY mouse pancreas at 11.1 kBq, iv after 5 min by gamma counting; type: ADME, organism-based; details: in vivo; how it was run: as §3
# Brain = experiment: Drug uptake in ddY mouse brain at 11.1 kBq, iv after 180 min by gamma counting; type: ADME, organism-based; details: in vivo, 3 h; how it was run: as §2
# Mus musculus [9] = experiment: In vivo binding affinity to GlyT1 in ddY mouse brain medullary region at 33.3 kBq, iv after 60 mins in presence of nonradioactive compound 2 mg/kg, iv administered 15 mins prior to compound administration relative to control; type: functional, Medulla of organ
# Kidney = experiment: Drug uptake in ddY mouse kidney at 11.1 kBq, iv after 60 min by gamma counting; type: ADME, organism-based; details: in vivo, 1 h; how it was run: as §3
# Mus musculus [10] = experiment: In vivo binding affinity to GlyT1 in ddY mouse brain thalamus at 33.3 kBq, iv after 30 mins in presence of N-Me-SSR504734 2 mg/kg, iv administered 15 mins prior to compound administration relative to control; type: functional
Compound,Activity [1],Activity [2],Activity [3],Activity (Mus musculus [4]),Activity [5],Activity [6],Activity (Mus musculus [7]),Activity (Mus musculus [8]),Drug uptake (Intestine),Drug uptake (Stomach),Drug uptake (Pancreas),Drug uptake (Brain),Activity (Mus musculus [9]),Drug uptake (Kidney),Activity (Mus musculus [10])
CN1CCCC[C@H]1[C@@H](NC(=O)c1cccc(C(F)(F)F)c1I)c1ccccc1,Active,25.3%,115%,inactive,92.5%,55.9%,Active,Active,–,–,–,–,–,–,–
CN1CCCC[C@H]1[C@@H](NC(=O)c1cccc(C(F)(F)F)c1[125I])c1ccccc1,–,–,–,–,–,–,–,–,3.25 % ID/g,0.83 % ID/g,6.4 % ID/g,0.73 % ID/g,52%,8.27 % ID/g,56%
